# Activity calls are given as the source filed them. No cut-off for these calls is given here.
# Legend:
# [1] = Cytotoxicity against human Capan2 cells assessed as reduction in cell viability after 24 hrs in absence of 10% fetal calf serum by MTS assay; type: functional, cell-based; conditions: Capan-2, 24 h
# Procedure, shortened: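 Cells starved 24 h in low-glucose medium without FCS, then treated 24 h with compound in serum-free conditions. MTS read-out, OD 490 nm, expressed as percent of untreated control. IC50 read graphically from the dose-response plot. Three independent experiments in octuplicate.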
# [2] = Induction of apoptosis in human Paca3 cells assessed as necrotic cells in absence of 10% fetal calf serum at 10 uM after 24 hrs by annexin V-FITC/propidium iodide staining-based flow cytometry (reference value: 0.8 +/- 0.6%); type: functional
# Paca3 = experiment: Induction of apoptosis in human Paca3 cells at 25 uM after 24 hrs in presence of 10% fetal calf serum by TUNEL assay; type: functional, cell-based
# Procedure, shortened: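 PaCa3 cells in serum medium, exposed 24 h (10, 25, 50 μM tested). Cells fixed in 1% formaldehyde, held in 70% ethanol, permeabilized with 0.1% Triton X-100. TdT/FITC-dUTP labelling 90 min at 37 °C, then propidium iodide 2.5 μg/ml with RNase. Percent apoptotic cells by flow cytometry.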
# [3] = Cytotoxicity against human SUM159 cells assessed as reduction in cell viability after 24 hrs in presence of 10% fetal calf serum by MTS assay; type: functional, cell-based; conditions: SUM-159-PT
# Procedure, shortened: (§1)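 Cells in exponential growth, 3×10^3 per well, in medium with 10% FCS. Capan-2, PaCa3, MDA-MB 231, SUM 159 and PC3 were grown in DMEM/Ham's F12 with glutamine 2 mM and insulin 10 µg/ml. U87 was grown in EMEM and LNCaP in RPMI, each with glutamine. Compound 0.1–100 µM, continuous exposure (24 h; 48 h for the 48 h lines). MTS, OD 490 nm. IC50 read graphically. Three independent experiments in octuplicate.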
# U-87MG ATCC = experiment: Cytotoxicity against human U87 cells assessed as reduction in cell viability after 48 hrs in presence of 10% fetal calf serum by MTS assay; type: functional, cell-based; procedure, shortened: as §1
# SUM-159-PT = experiment: Cytotoxicity against human SUM159 cells assessed as reduction in cell viability after 48 hrs in presence of 10% fetal calf serum by MTS assay; type: functional, cell-based; procedure, shortened: as §1
# [4] = Induction of apoptosis in human Paca3 cells assessed as viable cells in presence of 10% fetal calf serum at 25 uM after 24 hrs by annexin V-FITC/propidium iodide staining-based flow cytometry (reference value: 89.9 +/- 0.1%); type: functional
# [5] = Cytotoxicity against human PC3 cells assessed as reduction in cell viability after 24 hrs in presence of 10% fetal calf serum by MTS assay; type: functional, cell-based; conditions: PC-3, 24 h; procedure, shortened: as §1
compound,measurement,setting,value
C/C(=C\CN1CCC(Cc2ccccc2)CC1)c1ccc2ccccc2c1,IC50,[1],9.61 µM
same,Activity,[2],0.3%
same,Activity,Paca3,Active
same,IC50,[3],58.3 µM
same,Activity,U-87MG ATCC,Active
same,Activity,SUM-159-PT,Active
same,Activity,[4],22.4%
same,IC50,[5],50.6 µM
